Converted amounts (≈) assume the structure as drawn.
What was measured:
[1] = Solubility of the compound in water by UV-visible spectrophotometry; format: physicochemical
Plasma [2] = assay: Antithrombin activity in New Zealand white rabbit plasma assessed as thrombin time at 25 uM by coagulometer; format: functional, Oryctolagus cuniculus
Plasma [3] = assay: Antithrombin activity in New Zealand white rabbit plasma assessed as activated partial thromboplastin time at 25 uM by coagulometer; format: functional, Oryctolagus cuniculus
[4] = Solubility of the compound in water by UV-visible spectrophotometry relative to scutellarein; format: physicochemical
Plasma [5] = assay: Antithrombin activity in New Zealand white rabbit plasma assessed as fibrinogen content at 25 uM by coagulometer; format: functional, Oryctolagus cuniculus
Plasma [6] = assay: Antithrombin activity in New Zealand white rabbit plasma assessed as prothrombin time at 25 uM by coagulometer; format: functional, Oryctolagus cuniculus
[7] = system: Radical scavenging activity; assay: Antioxidant activity assessed as inhibition of DPPH radical by spectrophotometric analysis […]; format: functional
Procedure, shortened: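 Sample in DMSO mixed with an equal volume of 0.2 mM ethanolic DPPH. Test compounds spanned […], alongside reference antioxidants and a DMSO control. Reaction ran 30 min at 25 °C, then absorbance was read at 517 nm on a microplate reader. Scavenging % = (1 − A_test/A_control) × 100, with A_control taken from DMSO alone.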

[8] = Absolute bioavailability in po dosed Beagle dog; format: ADME, organism-based, Canis lupus familiaris; settings: in vivo

Row | solubility [1] | fold change (FC) [4] | SMILES | TT (Plasma [2]) | APTT (Plasma [3]) | Activity (Plasma [5]) | PT (Plasma [6]) | IC50 [7] | bioavailability [8]
1 | 7.28 µM (≈ 2.9 µg/mL) | 1.05 | CN1CCN(Cc2c(O)c(O)c(O)c3c(=O)cc(-c4ccc(O)cc4)oc23)CC1 | 14.4 s | 35.42 s | 5.46 g/L | 7.71 s | 32.5 µM | –
2 | 7.07 µM (≈ 2.92 µg/mL) | 1.02 | CCN1CCN(Cc2c(O)c(O)c(O)c3c(=O)cc(-c4ccc(O)cc4)oc23)CC1 | 14.13 s | 35.15 s | 5.54 g/L | 7.41 s | 32.4 µM | –
3 | 7.97 µM (≈ 3.18 µg/mL) | 1.15 | CC(C)N(Cc1c(O)c(O)c(O)c2c(=O)cc(-c3ccc(O)cc3)oc12)C(C)C | 11.75 s | 34.52 s | 5.54 g/L | 7.47 s | 30.1 µM | –
4 | 8.58 µM (≈ 2.95 µg/mL) | 1.23 | CN(C)Cc1c(O)c(O)c(O)c2c(=O)cc(-c3ccc(O)cc3)oc12 | 12.58 s | 34.23 s | 5.56 g/L | 7.45 s | 26.5 µM | –
5 | 7.71 µM (≈ 2.86 µg/mL) | 1.11 | CCN(CC)Cc1c(O)c(O)c(O)c2c(=O)cc(-c3ccc(O)cc3)oc12 | 12.63 s | 34.62 s | 5.36 g/L | 7.55 s | 25 µM | –

More lines, now with the values behind:

Row | SMILES | solubility [1] | fold change (FC) [4] | TT (Plasma [2]) | APTT (Plasma [3]) | Activity (Plasma [5]) | PT (Plasma [6]) | IC50 [7] | bioavailability [8]
6 | O=c1cc(-c2ccc(O)cc2)oc2c(CN3CCOCC3)c(O)c(O)c(O)c12 | 11.6 µM (≈ 4.48 µg/mL) | 1.67 | 14.48 s | 35.48 s | 5.26 g/L | 7.84 s | 30.9 µM | –
7 | O=c1cc(-c2ccc(O)cc2)oc2cc(O)c(O)c(O)c12 [SCUTELLAREIN] | 6.95 µM (≈ 1.99 µg/mL) | – | 10.25 s | 33.36 s | 5.96 g/L | 7.34 s | 24 µM | –
8 | CCCCN1CCN(Cc2c(O)c(O)c(O)c3c(=O)cc(-c4ccc(O)cc4)oc23)CC1 | 9.11 µM (≈ 4.01 µg/mL) | 1.31 | 13.45 s | 35.01 s | 5.56 g/L | 7.4 s | 32.7 µM | –
9 | O=C(O)[C@H]1O[C@@H](Oc2cc3oc(-c4ccc(O)cc4)cc(=O)c3c(O)c2O)[C@H](O)[C@@H](O)[C@@H]1O [SCUTELLARIN] | – | – | – | – | – | – | – | 0.4%

From ChEMBL document CHEMBL2203222, “Mannich bases of scutellarein as thrombin-inhibitors: design, synthesis, biological activity and solubility” (Bioorg Med Chem, 2012)
